Assays:
[1] = tested on: blood glucose; experiment: Postprandial glycemic response to a standardized liquid test meal; type: in vivo, patients with type 1 diabetes; conditions: first 4 h after study drug administration
How it was run: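 Single-blind crossover in adults with type 1 diabetes. Prandial insulin was withheld >8 h and basal insulin >12 h, and blood glucose was clamped to 100–120 mg/dL with IV glucose or insulin. After a 30-min baseline, staff gave an individually optimized SC abdominal insulin dose with or without hyaluronidase, then a liquid meal.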

[2] = Safety: adverse events, hypoglycemia; type: in vivo, patients with type 1 diabetes; conditions: for patients with hypoglycemia (adverse event): generally mild or occasionally moderate, safety population; for number of subjects administered glucose for the treatment of hypoglycemia: intravenous glucose (20%) at investigator's discretion when blood glucose <60 mg/dL or symptoms
[3] = type: in vivo, patients with type 1 diabetes; conditions: s.c., arithmetic mean; n = 21 (lispro), n = 16 (RHI); serum insulin RIA

| Substance | total hyperglycemic excursions (area under the curve >140 mg/dL) [1] | patients with hypoglycemia (adverse event) [2] | number of subjects administered glucose for the treatment of hypoglycemia [2] | fraction of insulin exposure >2 h after injection [3] [%] | fraction of total insulin exposure within the first hour following injection [3] [%] | patients with mild injection-site erythema ([2]; in vivo) |
| --- | --- | --- | --- | --- | --- | --- |
| insulin lispro | 526 min ⋅ mg^−1 ⋅ mL^−1 | 13 of 22 | 6 of 21 | 22 | 39 | – |
| regular human insulin [RHI] | 1,238 min ⋅ mg^−1 ⋅ mL^−1 | 16 of 21 | 12 of 21 | – | – | two |

Reference: article PMC3041204 (Diabetes Care, 2011)
